Data on four compounds can be found in publication PMC2757176 (The Journal of biological chemistry, 2009).

Non-standard residues stand in square brackets, D forms with d. Residues, ends and D or L forms follow the SMILES beside them. *: point of attachment. Biotin = O=C1N[C@H]2[C@H](CS[C@H]2CCCCC(=O)*)N1; pY = N[C@@H](Cc1ccc(OP(=O)(O)O)cc1)C(=O)O

Assay in all cases: Biacore
Format in all cases: binding
Background: SPR reads the build-up and loss of mass on a sensor chip optically.

Test [1] addresses human LCK SH3-SH2 (Homo sapiens, UniProt P06239). A digest of the protocol:
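Recombinant human LCK SH3-SH2 (aa 58–230), N-terminal His-tagged, nickel-agarose purified, gel-filtered; concentration from A280 using a theoretical extinction coefficient. BIAcore 3000 at 37 °C: ~3000 RU streptavidin amine-coupled to CM5 captured biotinylated peptides (CD2 proline-rich peptides ~100 RU; phospho-CD244 ITSM1 ~25 RU). Protein passed at various concentrations; equilibrium binding fitted for Kd against a control flow cell.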

Test [2] concerns the target T1, human PLC-γ1 SH2 N+C (Homo sapiens, UniProt P19174).
T1 sequence (P19174 545-749): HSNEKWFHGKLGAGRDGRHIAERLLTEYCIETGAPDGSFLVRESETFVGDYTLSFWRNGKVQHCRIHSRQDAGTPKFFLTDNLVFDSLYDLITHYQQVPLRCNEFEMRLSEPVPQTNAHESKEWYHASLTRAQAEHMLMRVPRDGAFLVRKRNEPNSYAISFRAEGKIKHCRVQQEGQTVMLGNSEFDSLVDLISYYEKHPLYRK
As to conditions: ratio of SPR affinities, PLC-γ1 SH2 N+C versus FYN-SH3-SH2.

In test [3] the target is human FYN SH3-SH2 (Homo sapiens, UniProt P06241).
Sequence of human FYN SH3-SH2 (P06241 82-248): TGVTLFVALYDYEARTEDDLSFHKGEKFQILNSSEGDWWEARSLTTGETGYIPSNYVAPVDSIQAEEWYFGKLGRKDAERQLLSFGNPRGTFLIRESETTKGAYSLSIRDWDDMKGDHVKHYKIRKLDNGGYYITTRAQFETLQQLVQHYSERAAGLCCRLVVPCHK

Sequence of human LCK SH3-SH2 (P06239 58-230): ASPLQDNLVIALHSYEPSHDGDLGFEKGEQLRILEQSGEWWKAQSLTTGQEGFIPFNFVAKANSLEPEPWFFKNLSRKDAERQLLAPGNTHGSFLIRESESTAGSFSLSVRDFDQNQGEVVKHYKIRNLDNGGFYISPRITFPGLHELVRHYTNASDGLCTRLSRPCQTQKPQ

As usually defined, the Kd is the free concentration of one partner at which half of the binding sites on the other are occupied at equilibrium, for simple one-to-one binding. Consider `CC(C)[C@H](NC(=O)[C@H](CCCNC(=N)N)NC(=O)[C@H](Cc1c[nH]cn1)NC(=O)CNC(=O)[C@@H]1CCCN1C(=O)[C@@H]1CCCN1C(=O)[C@@H]1CCCN1C(=O)[C@@H]1CCCN1C(=O)[C@H](CCCNC(=N)N)NC(=O)[C@H](Cc1c[nH]cn1)NC(=O)[C@H](CO)NC(=O)[C@@H]1CCCN1C(=O)[C@H](C)NC(=O)[C@H](CCC(N)=O)NC(=O)[C@H](CO)NC(=O)[C@H](CCCNC(=N)N)NC(=O)[C@H](Cc1c[nH]cn1)NC(=O)CNC(=O)[C@@H]1CCCN1C(=O)[C@@H]1CCCN1C(=O)[C@@H]1CCCN1C(=O)[C@@H]1CCCN1C(=O)[C@@H]1CCCN1C(=O)[C@H](Cc1c[nH]cn1)NC(=O)CCCC[C@@H]1SC[C@@H]2NC(=O)N[C@@H]21)C(=O)N[C@@H](CCC(N)=O)C(=O)O` [CD2-281-305] (Biotin-HPPPPPGHRSQAPSHRPPPPGHRVQ-OH), for which, in test [1], the Kd is over 1 mM.
Take `CC(C)C[C@H](NC(=O)[C@@H]1CCCN1C(=O)[C@@H]1CCCN1C(=O)CNC(=O)[C@H](CCCCN)NC(=O)[C@H](CCC(N)=O)NC(=O)CCCC[C@@H]1SC[C@@H]2NC(=O)N[C@@H]21)C(=O)N1CCC[C@H]1C(=O)N[C@@H](CCCNC(=N)N)C(=O)N1CCC[C@H]1C(=O)N[C@@H](CCCNC(=N)N)C(=O)N[C@H](C(=O)N[C@@H](CCC(N)=O)C(=O)N1CCC[C@H]1C(=O)N[C@@H](CCCCN)C(=O)N1CCC[C@H]1C(=O)N1CCC[C@H]1C(=O)N[C@@H](Cc1c[nH]cn1)C(=O)NCC(=O)O)C(C)C` [CD2-322] (Biotin-QKGPPLPRPRVQPKPPHG-OH): the Kd in test [1] was over 1 mM.
As for `CC(C)C[C@H](NC(=O)[C@@H](NC(=O)[C@H](CC(=O)O)NC(=O)[C@@H](NC(=O)[C@H](Cc1ccc(OP(=O)(O)O)cc1)NC(=O)[C@H](CC(=O)O)NC(=O)[C@H](CO)NC(=O)[C@H](CC(N)=O)NC(=O)[C@H](CO)NC(=O)[C@H](CC(N)=O)NC(=O)CCCC[C@@H]1SC[C@@H]2NC(=O)N[C@@H]21)C(C)C)C(C)C)C(=O)N1CCC[C@H]1C(=O)O` [EAT-2 127] (Biotin-NSNSD[pY]VDVLP-OH), the “fold increase in affinity of PLC-γ1 compared with FYN binding” value in test [2] came to 30 fold. Besides, the “FYN binding, fold weaker than to the CD244 ITSM” value in test [3] (ratio of SPR affinities, relative to CD244 ITSM 1 peptide) is on record as ~ 5 fold.
Consider “Biotin-KQFQP[pY]FIPIN-OH [CTLA-4, reference compound]”, for which, in test [3] (SPR, 37 °C, biotinylated peptide on streptavidin chip), the “FYN-SH3-SH2 binding to immobilised peptide (in words)” value is recorded as “Negligible binding”.
